Activity calls are given as the source filed them. The calls are words filed in the database; no cut-off is given here.
How the values were obtained:
Pseudomonas aeruginosa [1] = test: Induction of biofilm degradation of Pseudomonas aeruginosa clinical isolate 40 at 50 uM incubated for 1 hr by crystal violet staining analysis relative to control; assay type: functional
How it was run: (§1)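 Bacteria at 1 × 10^6 CFU/mL in BM2 grown static at 37 °C for 24 h to form biofilm. Wells rinsed of unattached cells, then exposed for 1 h to serial peptide dilutions (1.56–50 μM). Washed, stained with 0.1% crystal violet, A590 read. Biomass given as % of untreated biofilm; no-bacteria wells as blanks. At least three biological repeats.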

Pseudomonas aeruginosa [2] = test: Induction of biofilm degradation of Pseudomonas aeruginosa clinical isolate 24 at sub MIC concentration incubated for 1 hr by crystal violet staining analysis; assay type: functional; how it was run: as §1
Pseudomonas aeruginosa [3] = test: Inhibition of biofilm formation of Pseudomonas aeruginosa clinical isolate 24 derived from cystic fibrosis patient sputum at 0.09 to 3.12 uM by crystal violet based staining analysis; assay type: functional, organism-based; details: dose 0.09-3.12 µM
How it was run: (§2)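 CF patient sputum diluted 10-fold with BM2, bacteria added with serial peptide dilutions starting from the highest MIC per isolate. Inoculum suspension 1 × 10^6 CFU/mL. Incubated 24 h at 37 °C without agitation. Unattached cells washed away, then 0.1% crystal violet staining and A590. Biomass given as % of untreated, with no-bacteria blanks.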

Pseudomonas aeruginosa [4] = test: Induction of biofilm degradation of Pseudomonas aeruginosa clinical isolate 53 at sub MIC concentration incubated for 1 hr by crystal violet staining analysis; assay type: functional; how it was run: as §1
Pseudomonas aeruginosa [5] = test: Inhibition of biofilm formation of Pseudomonas aeruginosa PAO1 in patient derived CF-sputum at 0.09 to 3.12 uM by crystal violet based staining analysis; assay type: functional, organism-based; details: dose 0.09-3.12 µM; how it was run: as §2
Pseudomonas aeruginosa [6] = test: Antibiofilm activity against Pseudomonas aeruginosa clinical isolate 24 assessed as inhibition of biofilm formation at sub-inhibitory concentration incubated for 24 hrs by crystal violet staining based microtiter plate method; assay type: functional, organism-based
How it was run: (§3)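 Washed overnight cultures in BM2 medium at 1 × 10^6 CFU/mL with 2-fold serial peptide dilutions in a U-bottom 96-well plate. Incubated 24 h at 37 °C without agitation. Unattached cells washed off, then 0.1% crystal violet stain read at 590 nm. No-bacteria blanks. Biomass expressed as % of untreated biofilm. At least three biological repeats.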

Pseudomonas aeruginosa [7] = test: Induction of biofilm degradation of Pseudomonas aeruginosa clinical isolate 99 at 50 uM incubated for 1 hr by crystal violet staining analysis relative to control; assay type: functional; how it was run: as §1
Pseudomonas aeruginosa [8] = test: Antibiofilm activity against Pseudomonas aeruginosa clinical isolate 629 assessed as inhibition of biofilm formation at sub-inhibitory concentration incubated for 24 hrs by crystal violet staining based microtiter plate method; assay type: functional, organism-based; how it was run: as §3
Pseudomonas aeruginosa [9] = test: Induction of biofilm degradation of Pseudomonas aeruginosa clinical isolate 53 at 50 uM incubated for 1 hr by crystal violet staining analysis relative to control; assay type: functional; how it was run: as §1
Pseudomonas aeruginosa [10] = test: Inhibition of biofilm formation of Pseudomonas aeruginosa clinical isolate 82 derived from cystic fibrosis patient sputum at 0.09 to 3.12 uM by crystal violet based staining analysis; assay type: functional, organism-based; details: dose 0.09-3.12 µM; how it was run: as §2
Pseudomonas aeruginosa [11] = test: Induction of biofilm degradation of Pseudomonas aeruginosa PAO1 at 50 uM incubated for 1 hr by crystal violet staining analysis relative to control; assay type: functional; how it was run: as §1
Pseudomonas aeruginosa [12] = test: Induction of biofilm degradation of Pseudomonas aeruginosa clinical isolate 629 at 50 uM incubated for 1 hr by crystal violet staining analysis relative to control; assay type: functional; how it was run: as §1
Pseudomonas aeruginosa [13] = test: Antibiofilm activity against Pseudomonas aeruginosa PAO1 in basal medium 2 at 12.5 to 100 uM incubated for 24 hrs by resazurin staining based microtiter plate method; assay type: functional, organism-based; details: dose 12.5-100 µM
Pseudomonas aeruginosa [14] = test: Antibiofilm activity against Pseudomonas aeruginosa clinical isolate 53 assessed as inhibition of biofilm formation at sub-inhibitory concentration incubated for 24 hrs by crystal violet staining based microtiter plate method; assay type: functional, organism-based; how it was run: as §3
Pseudomonas aeruginosa [15] = test: Induction of biofilm degradation of Pseudomonas aeruginosa clinical isolate 40 at sub MIC concentration incubated for 1 hr by crystal violet staining analysis; assay type: functional; how it was run: as §1
Pseudomonas aeruginosa [16] = test: Induction of biofilm degradation of Pseudomonas aeruginosa clinical isolate 25 at 50 uM incubated for 1 hr by crystal violet staining analysis relative to control; assay type: functional; how it was run: as §1
Pseudomonas aeruginosa [17] = test: Induction of biofilm degradation of Pseudomonas aeruginosa clinical isolate 82 at 50 uM incubated for 1 hr by crystal violet staining analysis relative to control; assay type: functional; how it was run: as §1
Pseudomonas aeruginosa [18] = test: Antibiofilm activity against Pseudomonas aeruginosa clinical isolate 25 assessed as inhibition of biofilm formation at MIC incubated for 24 hrs by crystal violet staining based microtiter plate method; assay type: functional, organism-based; how it was run: as §3
Pseudomonas aeruginosa [19] = test: Induction of biofilm degradation of Pseudomonas aeruginosa clinical isolate 995 at 50 uM incubated for 1 hr by crystal violet staining analysis relative to control; assay type: functional; how it was run: as §1
Pseudomonas aeruginosa [20] = test: Antibiofilm activity against Pseudomonas aeruginosa clinical isolate 25 assessed as inhibition of biofilm formation at sub-inhibitory concentration incubated for 24 hrs by crystal violet staining based microtiter plate method; assay type: functional, organism-based; how it was run: as §3
Pseudomonas aeruginosa [21] = test: Antibiofilm activity against Pseudomonas aeruginosa clinical isolate 71 assessed as inhibition of biofilm formation at sub-inhibitory concentration incubated for 24 hrs by crystal violet staining based microtiter plate method; assay type: functional, organism-based; how it was run: as §3
Pseudomonas aeruginosa [22] = test: Antibiofilm activity against Pseudomonas aeruginosa clinical isolate 99 assessed as inhibition of biofilm formation at sub-inhibitory concentration incubated for 24 hrs by crystal violet staining based microtiter plate method; assay type: functional, organism-based; how it was run: as §3
Pseudomonas aeruginosa [23] = test: Induction of biofilm degradation of Pseudomonas aeruginosa clinical isolate 172 at 50 uM incubated for 1 hr by crystal violet staining analysis relative to control; assay type: functional; how it was run: as §1
Pseudomonas aeruginosa [24] = test: Induction of biofilm degradation of Pseudomonas aeruginosa clinical isolate 52 at 50 uM incubated for 1 hr by crystal violet staining analysis relative to control; assay type: functional; how it was run: as §1
Pseudomonas aeruginosa [25] = test: Induction of biofilm degradation of Pseudomonas aeruginosa clinical isolate 24 incubated for 1 hr by crystal violet staining analysis relative to control; assay type: functional; details: dose 50.0 µM; how it was run: as §1
Pseudomonas aeruginosa [26] = test: Induction of biofilm degradation of Pseudomonas aeruginosa clinical isolate 59 at <12.5 uM incubated for 1 hr by crystal violet staining analysis; assay type: functional; how it was run: as §1
Pseudomonas aeruginosa [27] = test: Inhibition of biofilm formation of Pseudomonas aeruginosa clinical isolate 24 derived from cystic fibrosis patient sputum at 0.78 to 25 uM by crystal violet based staining analysis; assay type: functional, organism-based; details: dose 0.78-25 µM; how it was run: as §2
Pseudomonas aeruginosa [28] = test: Induction of biofilm degradation of Pseudomonas aeruginosa clinical isolate 71 at 50 uM incubated for 1 hr by crystal violet staining analysis relative to control; assay type: functional; how it was run: as §1
Pseudomonas aeruginosa [29] = test: Antibiofilm activity against Pseudomonas aeruginosa clinical isolate 72 assessed as inhibition of biofilm formation at sub-inhibitory concentration incubated for 24 hrs by crystal violet staining based microtiter plate method; assay type: functional, organism-based; how it was run: as §3
Pseudomonas aeruginosa [30] = test: Induction of biofilm degradation of Pseudomonas aeruginosa clinical isolate 238 at 50 uM incubated for 1 hr by crystal violet staining analysis relative to control; assay type: functional; how it was run: as §1
Pseudomonas aeruginosa [31] = test: Induction of biofilm degradation of Pseudomonas aeruginosa clinical isolate 46 at 50 uM incubated for 1 hr by crystal violet staining analysis relative to control; assay type: functional; how it was run: as §1
Pseudomonas aeruginosa [32] = test: Induction of biofilm degradation of Pseudomonas aeruginosa clinical isolate 251 at 50 uM incubated for 1 hr by crystal violet staining analysis; assay type: functional; how it was run: as §1
Pseudomonas aeruginosa [33] = test: Induction of biofilm degradation of Pseudomonas aeruginosa clinical isolate 72 at 50 uM incubated for 1 hr by crystal violet staining analysis relative to control; assay type: functional; how it was run: as §1
Pseudomonas aeruginosa [34] = test: Induction of biofilm degradation of Pseudomonas aeruginosa clinical isolate 29 at 50 uM incubated for 1 hr by crystal violet staining analysis relative to control; assay type: functional; how it was run: as §1
Pseudomonas aeruginosa [35] = test: Antibiofilm activity against Pseudomonas aeruginosa clinical isolate 46 assessed as inhibition of biofilm formation at sub-inhibitory concentration incubated for 24 hrs by crystal violet staining based microtiter plate method; assay type: functional, organism-based; how it was run: as §3

Q: For CC[C@H](C)[C@H](NC(=O)[C@H](CCCCN)NC(=O)[C@H](CCC(=O)O)NC(=O)[C@H](CCCCN)NC(=O)[C@H](CO)NC(=O)[C@H](CCCCN)NC(=O)[C@H](CCCNC(=N)N)NC(=O)[C@H](Cc1ccccc1)NC(=O)[C@H](Cc1ccccc1)NC(=O)[C@H](CC(=O)O)NC(=O)CNC(=O)[C@H](CC(C)C)NC(=O)[C@@H](N)CC(C)C)C(=O)NCC(=O)N[C@@H](CCCCN)C(=O)N[C@@H](CCC(=O)O)C(=O)N[C@@H](Cc1ccccc1)C(=O)N[C@@H](CCCCN)C(=O)N[C@@H](CCCNC(=N)N)C(=O)N[C@H](C(=O)N[C@H](C(=O)N[C@@H](CCC(N)=O)C(=O)N[C@@H](CCCNC(=N)N)C(=O)N[C@H](C(=O)N[C@@H](CCCCN)C(=O)N[C@@H](CC(=O)O)C(=O)N[C@@H](Cc1ccccc1)C(=O)N[C@@H](CC(C)C)C(=O)N[C@@H](CCCNC(=N)N)C(=O)N[C@@H](CC(N)=O)C(=O)N[C@@H](CC(C)C)C(=O)N[C@H](C(=O)N1CCC[C@H]1C(=O)N[C@@H](CCCNC(=N)N)C(=O)N[C@H](C(=O)N[C@@H](CCC(=O)O)C(=O)N[C@@H](CO)C(N)=O)[C@@H](C)O)C(C)C)[C@@H](C)CC)C(C)C)[C@@H](C)CC, which Activity (Pseudomonas aeruginosa [1]) is on record?
A: 60%

Q: And the Activity (Pseudomonas aeruginosa [2])?
A: Active

Q: What about the inhibition (Pseudomonas aeruginosa [3]) of the same molecule?
A: Active

Q: And the Activity (Pseudomonas aeruginosa [4])?
A: Active

Q: What about the inhibition (Pseudomonas aeruginosa [5]) of the same molecule?
A: Active

Q: And the inhibition (Pseudomonas aeruginosa [6])?
A: Active

Q: What about the Activity (Pseudomonas aeruginosa [7]) of the same molecule?
A: 60%

Q: What about the inhibition (Pseudomonas aeruginosa [8]) of the same molecule?
A: Active

Q: And the Activity (Pseudomonas aeruginosa [9])?
A: 60%

Q: What about the inhibition (Pseudomonas aeruginosa [10]) of the same molecule?
A: Active

Q: What about the Activity (Pseudomonas aeruginosa [11]) of the same molecule?
A: 60%

Q: What about the Activity (Pseudomonas aeruginosa [12]) of the same molecule?
A: 60%

Q: What about the Activity (Pseudomonas aeruginosa [13]) of the same molecule?
A: Active

Q: And the inhibition (Pseudomonas aeruginosa [14])?
A: Active

Q: What about the Activity (Pseudomonas aeruginosa [15]) of the same molecule?
A: Active

Q: And the Activity (Pseudomonas aeruginosa [16])?
A: 60%

Q: And the Activity (Pseudomonas aeruginosa [17])?
A: 60%

Q: What about the inhibition (Pseudomonas aeruginosa [18]) of the same molecule?
A: Active

Q: What about the Activity (Pseudomonas aeruginosa [19]) of the same molecule?
A: 60%

Q: And the inhibition (Pseudomonas aeruginosa [20])?
A: Active

Q: What about the inhibition (Pseudomonas aeruginosa [21]) of the same molecule?
A: Active

Q: What about the inhibition (Pseudomonas aeruginosa [22]) of the same molecule?
A: Active

Q: What about the Activity (Pseudomonas aeruginosa [23]) of the same molecule?
A: 60%

Q: And the Activity (Pseudomonas aeruginosa [24])?
A: 60%

Q: What about the Activity (Pseudomonas aeruginosa [25]) of the same molecule?
A: 60%

Q: And the Activity (Pseudomonas aeruginosa [26])?
A: Active

Q: What about the inhibition (Pseudomonas aeruginosa [27]) of the same molecule?
A: Active

Q: What about the Activity (Pseudomonas aeruginosa [28]) of the same molecule?
A: 60%

Q: What about the inhibition (Pseudomonas aeruginosa [29]) of the same molecule?
A: Active

Q: What about the Activity (Pseudomonas aeruginosa [30]) of the same molecule?
A: 60%

Q: And the Activity (Pseudomonas aeruginosa [31])?
A: 60%

Q: What about the Activity (Pseudomonas aeruginosa [32]) of the same molecule?
A: 60%

Q: And the Activity (Pseudomonas aeruginosa [33])?
A: 60%

Q: And the Activity (Pseudomonas aeruginosa [34])?
A: 60%

Q: What about the inhibition (Pseudomonas aeruginosa [35]) of the same molecule?
A: Active

Source: ChEMBL document CHEMBL5143722, “Antimicrobial Peptides against Multidrug-Resistant Pseudomonas aeruginosa Biofilm from Cystic Fibrosis Patients” (J Med Chem, 2022)
